Bioassay records (PubChem)
Only some compounds are listed: those with a hit (about 5.9% of all), similar ones and a draw of the others.
T cruzi growth-1 – inhibitors of T. cruzi proliferation; T. cruzi beta-gal in NIH3T3, GalScreen luminescence, 90 h; inhibition, % at 8.34 µM; 77,000 compounds, 5.9% hits;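 active = mean inhibition above about 93%, with at least 55% of replicates each passing it, limit read from the data, passing the limit was not always enough; inconclusive = only one of those two conditions holds; inactive = neither condition holds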
Pf Dd2 growth – inhibitors of Plasmodium falciparum Dd2 growth; P. falciparum Dd2 growth, SYBR Green, 72 h; active compounds read low; activity change, % at 10 µM; 94,000 compounds, 2.3% hits; AID 1159554; in the data active = activity change below about -80%; inconclusive = no clear call, values can overlap the other calls
KDM4C inh – KDM4C (human) demethylase inhibition; Q9H3R0; GST-KDM4C 2-372, H3K9me3 peptide, LANCE TR-FRET; inhibition, % at 12.5 µM; 96,000 compounds, 0.15% hits; AID 720574;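 active = mean replicate inhibition above about 25%, with at least 55% of replicates also reaching it, limit read from the data, passing the limit was not always enough; inconclusive = only one of those two conditions met; inactive = neither condition met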
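Material: GST-tagged GASC-1 (JMJD2C) catalytic fragment, aa 2-372 / Quantity: enzyme final amount 10 nM / Medium: HEPES buffer, pH 7.5, plus ascorbate / Doses: one test concentration per compound / Incubation: 30 min reaction, 60 min detection, RT / Measured by: LANCE TR-FRET / Read-out: inhibition from TR-FRET ratio decrease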
IDH1 R132H inh – IDH1 R132H (human) inhibition | AID 624101 | 70,000 compounds, 0.18% hits | inhibition, % at 10 µM | IDH1 R132H reductase, diaphorase/resazurin fluorescence, 60 min | O75874; in the data active = inhibition above about 34%; inconclusive = no clear call, values can overlap the other calls; inactive = below about 11%;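 also: 0% = DMSO and 100% = no enzyme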
Target sequence (O75874 whole entry R132H): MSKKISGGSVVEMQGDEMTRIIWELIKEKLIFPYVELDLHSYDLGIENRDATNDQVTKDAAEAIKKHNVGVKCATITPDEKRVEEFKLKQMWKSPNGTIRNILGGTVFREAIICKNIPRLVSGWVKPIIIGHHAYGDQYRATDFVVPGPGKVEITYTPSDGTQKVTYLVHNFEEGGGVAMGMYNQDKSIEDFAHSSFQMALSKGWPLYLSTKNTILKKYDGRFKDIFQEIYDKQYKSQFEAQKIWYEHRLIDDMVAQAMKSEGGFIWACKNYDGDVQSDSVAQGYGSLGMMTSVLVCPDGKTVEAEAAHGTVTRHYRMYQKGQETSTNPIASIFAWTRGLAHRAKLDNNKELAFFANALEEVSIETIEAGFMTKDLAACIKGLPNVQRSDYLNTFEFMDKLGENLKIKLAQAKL
T cruzi growth-2 – Trypanosoma cruzi proliferation inhibition; shares compounds with T cruzi growth-1; T. cruzi beta-gal in NIH3T3, GalScreen luminescence, 90 h; inhibition, % at 8.35 µM; 5,600 compounds, 72% hits;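 active = mean replicate inhibition above about 95% and at least 55% of replicates individually reaching it, limit read from the data; inconclusive = only one of the two criteria is met; inactive = neither criterion is met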
T cruzi growth-3 – blocks T. cruzi growth in NIH3T3 host cells; shares compounds with T cruzi growth-1; T. cruzi beta-gal in NIH3T3, GalScreen luminescence, 90 h; inhibition, % at 2.09 µM; 5,600 compounds, 21% hits; AID 651740;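 active = mean inhibition above about 95%, with at least 55% of replicates also reaching it, limit read from the data; inconclusive = meets just one of the two conditions; inactive = meets neither condition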;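 also: plate controls were neutral control median for no effect and positive control median for full effect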
NIH3T3 tox – kills mouse NIH/3T3 fibroblasts; shares compounds with T cruzi growth-1; NIH/3T3 viability, CellTiter-Glo ATP luminescence, 90 h; cytotoxicity (signal decrease), % at 8.35 µM; 5,600 compounds, 14% hits; AID 651742;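 active = mean signal decrease across replicates above about 35% based on untreated-well scatter, with enough replicates individually passing, limit read from the data; inconclusive = no rule stated though some were filed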;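 also: 0% = median of neutral control wells and 100% = median of positive control wells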
3T3 cytotox 2 – NIH/3T3 (mouse) viability loss | shares compounds with T cruzi growth-1 | NIH/3T3 viability, CellTiter-Glo ATP luminescence, 90 h | inhibition, % at 24.9 µM | 5,600 compounds, 56% hits | AID 651744;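 active = mean loss of cell viability signal at or above a set limit, and enough replicates individually reaching it; inconclusive = meets only the mean limit or only the replicate share; inactive = meets neither condition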;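 also: 0% = median of neutral control wells and 100% = median of positive control wells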
An asterisk follows results filed as active; ? = inconclusive; . = not tested or not shown.

SMILES	T cruzi growth-1	Pf Dd2 growth	KDM4C inh	IDH1 R132H inh	T cruzi growth-2	T cruzi growth-3	NIH3T3 tox	3T3 cytotox 2
C[C@@H]1CCCCO[C@H](CN(C)C(=O)NC2CCCCC2)[C@@H](C)CN([C@H](C)CO)C(=O)c2cc(NC(=O)Nc3ccc(C(F)(F)F)cc3)ccc2O1	92	-6	0	.	.	.	.	.
O=C(Nc1ccccc1)N1CCCCN2[C@H](CO)[C@@H](c3ccc(-c4ccccc4F)cc3)[C@@H]2C1	88	11	-2	.	.	.	.	.
C[C@H](CO)N1C[C@H](C)[C@@H](CN(C)Cc2ccc(C(F)(F)F)cc2)Oc2ccc(NC(=O)Cc3ccccc3)cc2CC1=O	106*	-20	-1	2	95	101*	-1	104*
C[C@@H]1CN([C@@H](C)CO)S(=O)(=O)c2ccc(-c3cncnc3)cc2O[C@H]1CN(C)Cc1cncnc1	14	38	-1	0	.	.	.	.
C/C=C/c1ccc([C@H]2[C@@H](CO)N3CCCCN(S(=O)(=O)c4cccc(C)c4)C[C@@H]23)cc1	111*	-7	-1	.	112*	69	10	80*
C[C@H](CO)N1C[C@H](C)[C@H](CN(C)C)OCc2ccccc2-c2ccccc2C1=O	-19	7	1	1	.	.	.	.
Cc1ccc(S(=O)(=O)N(C)C[C@H]2OCCCC[C@@H](C)Oc3ccc(NS(=O)(=O)c4ccccc4)cc3C(=O)N([C@@H](C)CO)C[C@H]2C)cc1	?	-48	-2	.	109*	74	-6	-2
CCC(=O)N1CCCCN2[C@@H](CO)[C@@H](c3ccc(C#Cc4cccnc4)cc3)[C@@H]2C1	111*	-24	1	.	102*	76	8	8
C[C@H](CO)N1C[C@H](C)[C@H](CN(C)Cc2ccc(C(F)(F)F)cc2)Oc2ccc(NC(=O)Nc3cccc4ccccc34)cc2C1=O	49	8	8	-2	.	.	.	.
O=C(c1cccc(F)c1)N1CCCCN2[C@H](CO)[C@@H](c3ccc(-c4cncnc4)cc3)[C@@H]2C1	40	-32	0	.	.	.	.	.
CC(C)CC#Cc1ccc2c(c1)O[C@@H](CN(C)S(=O)(=O)c1cccc(F)c1)[C@@H](C)CN([C@H](C)CO)S2(=O)=O	120*	-4	-1	0	90	100*	18	57*
C[C@@H]1CCCCO[C@@H](CN(C)C(=O)Nc2cccc3ccccc23)[C@H](C)CN([C@H](C)CO)C(=O)c2cc(NC(=O)c3ccccc3)ccc2O1	103*	-59	-2	.	101*	?	-18	-6
CC(C)CC#Cc1ccc2c(c1)O[C@@H](CN(C)C(=O)C1CCC1)[C@H](C)CN([C@@H](C)CO)S2(=O)=O	106*	-45	-1	11	97*	104*	-3	42*
CC(C)CC#Cc1ccc2c(c1)O[C@@H](CN(C)C(=O)C1CCCCC1)[C@@H](C)CN([C@H](C)CO)S2(=O)=O	115*	-44	-1	.	96*	116*	2	105*
COc1ccc(S(=O)(=O)N2CC[C@H]3[C@@H](CO)N(C)c4ccc(C5=CCCCC5)cc4[C@H]32)cc1	?	-16	4	.	90	108*	10	70*
Cc1cc(C(=O)Nc2cccc3c2O[C@H](CN(C)C)[C@H](C)CN([C@@H](C)CO)C3=O)n(C)n1	?	11	1	.	26	-16	6	2
C[C@H](CO)N1C[C@H](C)[C@@H](CN(C)C(=O)Nc2ccc(C(F)(F)F)cc2)Oc2ccc(NC(=O)Nc3ccccc3)cc2CC1=O	20	-64	10	1	.	.	.	.
CCC(=O)N1CCCCN2[C@H](CO)[C@@H](c3ccc(C#CCOC)cc3)[C@@H]2C1	100*	0	1	.	1	22	-2	14
